Values after ≈ are worked out from the molar mass of the structure shown.
Legend:
[1] = system: K. pneumoniae NCTC 13438; test: Broth micro-dilution MIC / dose-response growth inhibition; assay type: cell-based, Klebsiella pneumoniae; details: for MIC: Klebsiella pneumoniae, NCTC13438, read-out: K. pneumoniae NCTC 13438 MIC; for K. pneumoniae NCTC 13438 Interp.: S/R interpretation by EUCAST breakpoint, ECOFF or fold vs QC strain
[2] = system: A. baumannii NCTC 13424; test: as above; assay type: cell-based, Acinetobacter baumannii; details: for MIC: Acinetobacter baumannii, NCTC13424, read-out: A. baumannii NCTC 13424 MIC; for A. baumannii NCTC 13424 Interp.: S/R interpretation by EUCAST breakpoint, ECOFF or fold vs QC strain
[3] = system: K. pneumoniae Ecl8; test: as above; assay type: cell-based, Klebsiella pneumoniae; details: for MIC: Klebsiella pneumoniae, ECL8, read-out: K. pneumoniae Ecl8 MIC; for K. pneumoniae Ecl8 Interp.: S/R interpretation by EUCAST breakpoint, ECOFF or fold vs QC strain
[4] = system: primary screening strains (A. baumannii NCTC 13424, K. pneumoniae NCTC 13438, K. pneumoniae Ecl8); test: HTS / susceptibility assay with the primary screening strains; assay type: cell-based; details: 50 mg L^−1, positive control
Method in brief: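 Broth microdilution (EUCAST method adapted to 384-well); inoculum 5 × 10^5 CFU mL−1 (OD600 0.0005); static at 37 °C in 5% CO2 for 24 h (K. pneumoniae) or 20 h (A. baumannii); compound at one concentration in duplicate, or two concentrations (1.4–68.0 μM, 0.5% DMSO) singly for one library; OD600 read; % growth inhibition normalised between apramycin 50 mg L−1 and DMSO wells; actives called at 3σ.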

| MIC [1] [µg/mL] | MIC [2] [µg/mL] | MIC [3] [µg/mL] | Compound | K. pneumoniae NCTC 13438 Interp. [1] | A. baumannii NCTC 13424 Interp. [2] | K. pneumoniae Ecl8 Interp. [3] | growth inhibition of primary screening strains [4] |
| --- | --- | --- | --- | --- | --- | --- | --- |
| 128 (≈ 266 µM) | 32 (≈ 66.6 µM) | 0.12 (≈ 0.25 µM) | CO/N=C(\C(=O)N[C@@H]1C(=O)N2C(C(=O)[O-])=C(C[N+]3(C)CCCC3)CS[C@H]12)c1csc(N)n1 [Cefepime] | R | R | S | – |
| 128 (≈ 354 µM) | 32 (≈ 88.6 µM) | 0.12 (≈ 0.332 µM) | C[C@H]1COc2c(N3CCN(C)CC3)c(F)cc3c(=O)c(C(=O)O)cn1c23 [Levofloxacin] | R | R | S | – |
| – | – | – | Polymyxin B | S ^c | S ^c | S ^c | – |
| > 512 | 128 (≈ 441 µM) | 4 (≈ 13.8 µM) | COc1cc(Cc2cnc(N)nc2N)cc(OC)c1OC [Trimethoprim] | R | R | S | – |
| > 512 | > 512 | 64 (≈ 253 µM) | Cc1cc(NS(=O)(=O)c2ccc(N)cc2)no1 [Sulfamethoxazole] | R ^c | R ^c | R ^c | – |
| 4 (≈ 7.41 µM) | 8 (≈ 14.8 µM) | 4 (≈ 7.41 µM) | CN[C@@H]1[C@@H](O[C@H]2O[C@H](CO)[C@@H](N)[C@H](O)[C@H]2O)OC2C[C@@H](N)[C@@H](O[C@H]3[C@H](O)[C@@H](O)[C@H](N)C[C@@H]3N)OC2[C@@H]1O (some centres unmarked) [Apramycin] | S ^c | S ^c | S ^c | completely inhibited the growth |
| 32 (≈ 99 µM) | 64 (≈ 198 µM) | 4 (≈ 12.4 µM) | O=C(N[C@H](CO)[C@H](O)c1ccc([N+](=O)[O-])cc1)C(Cl)Cl [Chloramphenicol] | R | – | S | – |
| 32 (≈ 68.4 µM) | > 512 | 1 (≈ 2.14 µM) | NC[C@H]1O[C@H](O[C@H]2[C@H](O)[C@@H](O[C@H]3O[C@H](CO)[C@@H](O)[C@H](N)[C@H]3O)[C@H](N)C[C@@H]2N)[C@H](N)C[C@@H]1O [Tobramycin] | R | R | S | – |
| – | – | – | Colistin | S ^b | S ^b | S ^b | – |
| > 512 | 32 (≈ 73.5 µM) | 0.25 (≈ 0.574 µM) | C[C@H]1[C@H](NC(=O)/C(=N\OC(C)(C)C(=O)O)c2csc(N)n2)C(=O)N1S(=O)(=O)O [Aztreonam] | R | – | S | – |
| 256 (≈ 562 µM) | 512 (≈ 1120 µM) | 0.06 (≈ 0.132 µM) | CO/N=C(\C(=O)N[C@@H]1C(=O)N2C(C(=O)O)=C(COC(C)=O)CS[C@H]12)c1csc(N)n1 [Cefotaxime] | R | R | S | – |
| – | 64 (≈ 167 µM) | 0.06 (≈ 0.156 µM) | C[C@@H](O)[C@H]1C(=O)N2C(C(=O)O)=C(S[C@@H]3CN[C@H](C(=O)N(C)C)C3)[C@H](C)[C@H]12 [Meropenem] | R | R | S | – |
| 512 (≈ 937 µM) | 64 (≈ 117 µM) | 0.5 (≈ 0.915 µM) | CC(C)(O/N=C(\C(=O)N[C@@H]1C(=O)N2C(C(=O)[O-])=C(C[n+]3ccccc3)CS[C@H]12)c1csc(N)n1)C(=O)O [Ceftazidime] | R | R | S | – |
| 4 (≈ 8.74 µM) | 4 (≈ 8.74 µM) | 2 (≈ 4.37 µM) | CN(C)c1ccc(O)c2c1C[C@H]1C[C@H]3[C@H](N(C)C)C(O)=C(C(N)=O)C(=O)[C@@]3(O)C(O)=C1C2=O [Minocycline] | S ^b | S ^b | S ^b | – |
| 4 (≈ 9 µM) | 256 (≈ 576 µM) | 1 (≈ 2.25 µM) | CN(C)[C@@H]1C(O)=C(C(N)=O)C(=O)[C@@]2(O)C(O)=C3C(=O)c4c(O)cccc4[C@@](C)(O)[C@H]3C[C@@H]12 [Tetracycline] | S ^b | R ^b | S ^b | – |
| 4 (≈ 8.38 µM) | > 512 | 1 (≈ 2.09 µM) | CNC(C)C1CCC(N)C(OC2C(N)CC(N)C(OC3OCC(C)(O)C(NC)C3O)C2O)O1 (centres unmarked) [Gentamicin] | R | R | S | – |
| 16 (≈ 116 µM) | 64 (≈ 464 µM) | 64 (≈ 464 µM) | C[C@@H]1O[C@@H]1P(=O)(O)O [Fosfomycin] | S | – | R | – |
| 128 (≈ 428 µM) | 128 (≈ 428 µM) | 0.25 (≈ 0.835 µM) | C[C@@H](O)[C@H]1C(=O)N2C(C(=O)O)=C(SCCN=CN)C[C@H]12 [Imipenem] | R | R | S | – |
| > 512 | – | – | O=C(O)c1cn(C2CC2)c2cc(N3CCNCC3)c(F)cc2c1=O [Ciprofloxacin] | – | R | – | – |
| 64 (≈ 109 µM) | > 512 | 2 (≈ 3.42 µM) | NCC[C@H](O)C(=O)N[C@@H]1C[C@H](N)[C@@H](O[C@H]2O[C@H](CN)[C@@H](O)[C@H](O)[C@H]2O)[C@H](O)[C@H]1O[C@H]1O[C@H](CO)[C@@H](O)[C@H](N)[C@H]1O [Amikacin] | R | R | S | – |

Source: article PMC10963893 (eBioMedicine, 2024)
